{"source": "ChEMBL document CHEMBL3822375", "about": "“Preclinical Characterization of 3β-(N-Acetyl l-cysteine methyl ester)-2aβ,3-dihydrogaliellalactone (GPA512), a Prodrug of a Direct STAT3 Inhibitor for the Treatment of Prostate Cancer” (J Med Chem, 2016)", "key": {"Mus musculus [1]": {"tested_on": "Mus musculus", "experiment": "Toxicity in CD1 mouse assessed as change in body weight at 400 mg/kg, administered as single dose through oral gavage measured on day 1 (reference value: 33.5 +/- 4.34 g)", "type": "organism-based", "conditions": "in vivo"}, "Mus musculus [2]": {"tested_on": "Mus musculus", "experiment": "AUC (0 to t) in mouse plasma assessed as galiellalactone level at 10 mg/kg, po by LC-MS/MS analysis", "type": "ADME, organism-based", "conditions": "in vivo", "summary_of_the_method": "(§1)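 Single dose to mice; oral, iv or ip as listed, in 5% DMSO/50 mM citrate buffer pH 4.0 (dosing solutions 0.5, 2 or 5 mg/mL). Oral dosing at 20 mL/kg. Terminal blood under barbiturate anaesthesia at eight time-points to 8 h, n=3 mice per time-point, EDTA plasma. Acetonitrile precipitation with internal standard, LC-MS/MS against plasma calibration lines. Non-compartmental analysis on mean data, trapezoidal AUC.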"}, "Mus musculus [3]": {"tested_on": "Mus musculus", "experiment": "Apparent half life in mouse plasma assessed as galiellalactone level at 10 mg/kg, po by LC-MS/MS analysis", "type": "ADME, organism-based", "conditions": "in vivo", "summary_of_the_method": "as §1"}, "Hepatocyte": {"tested_on": "Hepatocyte", "experiment": "Prodrug conversion in mouse hepatocytes assessed as galiellalactone formation of after 2 hrs by UPLC-MS analysis", "type": "ADME, cell-based", "summary_of_the_method": "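Cryopreserved mouse hepatocytes incubated with an initial 10 µM test item (DMSO stock) in Celsis InVitro HI medium, pH 7.4, 37 °C. Cell viability checked by Trypan blue. Sampled at 0 and 120 min and stopped with an equal volume of acetonitrile. Analysed by UPLC/Q-TOF-MS.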"}, "[4]": {"experiment": "Antiproliferative activity against human DU145 cells after 72 hrs by WST-1 proliferation assay", "type": "functional, cell-based", "conditions": "DU-145, 72 h", "summary_of_the_method": "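Cells in RPMI-1640 (DU145, LNCaP, LNCaP-IL6+) or HAM's F-12 (PC3) with 10% FBS. DU145 and LNCaP-IL6+ seeded at 2 000 cells/well, LNCaP and PC3 at 5 000 cells/well, adhered 24 h, then exposed to compound for 72 h. WST-1 absorbance read at 450 nm with 630 nm reference. Background subtracted; expressed as percent of untreated cells.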"}, "[5]": {"experiment": "Chemical stability of the compound in phosphate buffer saline assessed as half life at 10 uM at pH 7.4 by LC-MS/MS analysis", "type": "physicochemical", "conditions": "phosphate buffered saline", "summary_of_the_method": "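Compound diluted from DMSO (or methanol) stock to 10 µM, 2% solvent final, n=2. Matrix was 0.1 M PBS pH 7.4, or […] HCl with 2 mg/mL NaCl adjusted to pH 1.2. Mixed on a shaker; sampled at nominal 5, 15, 30 and 60 min plus T=0. LC-MS/MS with internal standard; % remaining relative to T=0. Formation of parent also monitored.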"}, "Mus musculus [6]": {"tested_on": "Mus musculus", "experiment": "AUC (0 to infinity) in mouse plasma assessed as galiellalactone level at 10 mg/kg, po by LC-MS/MS analysis", "type": "ADME, organism-based", "parameters": "dose 10 mg/kg, route oral, time infinity", "conditions": "in vivo", "summary_of_the_method": "as §1"}, "Mus musculus [7]": {"tested_on": "Mus musculus", "experiment": "Toxicity in CD1 mouse assessed as change in body weight at 200 mg/kg, administered as single dose through oral gavage measured on day 8 (reference value: 32.28 +/- 4.42 g)", "type": "organism-based", "conditions": "in vivo"}, "Mus musculus [8]": {"tested_on": "Mus musculus", "experiment": "AUC (0 to t) in mouse plasma assessed as galiellalactone level at 40 mg/kg, po by LC-MS/MS analysis", "type": "ADME, organism-based", "conditions": "in vivo", "summary_of_the_method": "as §1"}, "Mus musculus [9]": {"tested_on": "Mus musculus", "experiment": "Toxicity in CD1 mouse assessed as change in body weight at 40 mg/kg, administered as single dose through oral gavage measured on day 8 (reference value: 32.28 +/- 4.42 g)", "type": "organism-based", "conditions": "in vivo"}, "Mus musculus [10]": {"tested_on": "Mus musculus", "experiment": "Toxicity in CD1 mouse assessed as change in body weight at 400 mg/kg, administered as single dose through oral gavage measured on day 4 (reference value: 34.68 +/- 4.71 g)", "type": "organism-based", "conditions": "in vivo"}, "Mus musculus [11]": {"tested_on": "Mus musculus", "experiment": "Apparent half life in mouse plasma assessed as galiellalactone level at 40 mg/kg, po by LC-MS/MS analysis", "type": "ADME, organism-based", "conditions": "in vivo", "summary_of_the_method": "as §1"}, "Mus musculus [12]": {"tested_on": "Mus musculus", "experiment": "Toxicity in CD1 mouse assessed as change in body weight at 40 mg/kg, administered as single dose through oral gavage measured on day 1 (reference value: 33.5 +/- 4.34 g)", "type": "organism-based", "conditions": "in vivo"}, "Plasma [13]": {"tested_on": "Plasma", "experiment": "Half life in rat plasma assessed as formation of galiellalactone at 5 uM by LC-MS/MS analysis", "type": "ADME, cell-free", "summary_of_the_method": "(§2)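 Plasma of each species incubated at 37 °C with compound at 5 µM initial, 1% DMSO, n=2. Simvastatin and eucatropine run as controls. Aliquots taken at 0, 5, 15, 30 and 60 min and quenched with acetonitrile containing internal standard, then analysed by LC-MS/MS.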"}, "Mus musculus [14]": {"tested_on": "Mus musculus", "experiment": "Toxicity in CD1 mouse assessed as effect on histopathological parameters at 40 to 400 mg/kg, administered as single dose through oral gavage", "type": "organism-based", "conditions": "in vivo", "summary_of_the_method": "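Male CD1 mice, 7 weeks old, 5 per group, given one oral gavage dose of 40, 200 or 400 mg/kg in 50 mM citrate buffer, pH 4.0, 5% DMSO, alongside a vehicle control group. Clinical signs, clinical pathology and histopathology were assessed, with the study ending on day 8.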"}, "DU-145 [15]": {"tested_on": "DU-145", "experiment": "Antiproliferative activity against human DU145 cells xenografted in NMRI nude mouse assessed as reduction in Ki67 ratio at 40 mg/kg, po administered 5 times per week for 4 weeks by Ki67 staining-based immunohistochemical analysis", "type": "functional, organism-based", "summary_of_the_method": "(§3)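 Tumours from the oral DU145 xenograft study were fixed in formaldehyde and sectioned. IHC used the EnVision Flex kit with anti-Ki67 and anti-pSTAT3 antibodies, imaged at 10× bright field. Ki67 scored as Ki67-positive cells over total cells.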"}, "DU-145 [16]": {"tested_on": "DU-145", "experiment": "Induction of apoptosis in human DU145 cells xenografted in NMRI nude mouse assessed as increase in cleaved caspase3 level at 40 mg/kg, po administered 5 times per week for 4 weeks by immunohistochemical analysis", "type": "functional, organism-based", "summary_of_the_method": "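DU145 cells (1.5 million) inoculated subcutaneously in the flank of NMRI-nude male mice. After four weeks, 10 mice per group were dosed orally by feeding needle with 40 mg/kg or vehicle (50 mM citrate buffer pH 4.0, 2% DMSO), five days a week for four weeks. Tumours were fixed in formaldehyde and stained for cleaved caspase-3. Positive cells were counted as the mean per view over five 10x views per section.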"}, "Mus musculus [17]": {"tested_on": "Mus musculus", "experiment": "AUC (0 to infinity) in mouse plasma assessed as galiellalactone level at 100 mg/kg, po by LC-MS/MS analysis", "type": "ADME, organism-based", "parameters": "dose 100 mg/kg, time infinity, route oral", "conditions": "in vivo", "summary_of_the_method": "as §1"}, "Mus musculus [18]": {"tested_on": "Mus musculus", "experiment": "Cmax in mouse plasma assessed as galiellalactone level at 10 mg/kg, po by LC-MS/MS analysis", "type": "ADME, organism-based", "parameters": "dose 10 mg/kg, route oral", "conditions": "in vivo", "summary_of_the_method": "as §1"}, "Mus musculus [19]": {"tested_on": "Mus musculus", "experiment": "Toxicity in NMRI mouse xenografted with human DU145 cells assessed as weight loss at 40 mg/kg, po administered 5 times per week for 4 weeks measured on day 26 and day 29", "type": "organism-based, DU-145", "conditions": "in vivo, 672 h", "summary_of_the_method": "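Male NMRI-nude mice, 20 in total, were given 1.5 million DU145 cells subcutaneously in the flank. After 4 weeks they were split into two groups of 10. Each group was gavaged with 40 mg/kg or with vehicle (50 mM citrate buffer pH 4.0, 2% DMSO) daily, 5 times per week for 4 weeks. Body weight, behaviour, side effects and survival were monitored, and tumours were measured twice weekly by caliper.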"}, "Plasma [20]": {"tested_on": "Plasma", "experiment": "Half life in human plasma assessed as formation of galiellalactone at 5 uM by LC-MS/MS analysis", "type": "ADME, cell-free", "summary_of_the_method": "as §2"}, "Mus musculus [21]": {"tested_on": "Mus musculus", "experiment": "Effect on STAT3 phosphorylation in NMRI mouse xenografted with human DU145 cells at 40 mg/kg, po administered 5 times per week for 4 weeks by immunohistochemical analysis", "type": "functional, organism-based", "conditions": "DU-145", "summary_of_the_method": "as §3"}, "Mus musculus [22]": {"tested_on": "Mus musculus", "experiment": "Apparent half life in mouse plasma assessed as galiellalactone level at 100 mg/kg, po by LC-MS/MS analysis", "type": "ADME, organism-based", "conditions": "in vivo", "summary_of_the_method": "as §1"}}, "note": "Calls of active or inactive are those of the source. No cut-off for these calls is given here."}
{"smiles": "COC(=O)[C@H](CS[C@H]1C2C(=O)O[C@@H]3CC[C@H](C[C@@H]1C)[C@]23O)NC(C)=O", "note": "(stereo partly drawn)", "values": [{"measurement": "Activity", "setting": "Mus musculus [1]", "result": 33.16, "unit": "g"}, {"measurement": "AUCt", "setting": "Mus musculus [2]", "result": 117, "unit": "µg/mL/min"}, {"measurement": "t1/2(app)", "setting": "Mus musculus [3]", "result": 1.53, "unit": "h"}, {"measurement": "Drug metabolism", "setting": "Hepatocyte", "result": "metabolite_detected"}, {"measurement": "IC50", "setting": "[4]", "result": 4.81, "unit": "µM"}, {"measurement": "half-life at 10 µM", "setting": "[5]", "result": "> 2.5", "unit": "h"}, {"measurement": "AUC", "setting": "Mus musculus [6]", "result": 120, "unit": "µg/mL/min"}, {"measurement": "Activity", "setting": "Mus musculus [7]", "result": 33.02, "unit": "g"}, {"measurement": "AUCt", "setting": "Mus musculus [8]", "result": 213, "unit": "µg/mL/min"}, {"measurement": "Activity", "setting": "Mus musculus [9]", "result": 31.12, "unit": "g"}, {"measurement": "Activity", "setting": "Mus musculus [10]", "result": 34.76, "unit": "g"}, {"measurement": "t1/2(app)", "setting": "Mus musculus [11]", "result": 3, "unit": "h"}, {"measurement": "Activity", "setting": "Mus musculus [12]", "result": 32.52, "unit": "g"}, {"measurement": "t1/2", "setting": "Plasma [13]", "result": "< 5", "unit": "min"}, {"measurement": "Activity", "setting": "Mus musculus [14]", "result": "Non-toxic"}, {"measurement": "inhibition", "setting": "DU-145 [15]", "result": "Active"}, {"measurement": "Activity", "setting": "DU-145 [16]", "result": "Active"}, {"measurement": "AUC", "setting": "Mus musculus [17]", "result": 679, "unit": "µg/mL/min"}, {"measurement": "Cmax", "setting": "Mus musculus [18]", "result": 1893, "unit": "ng/mL"}, {"measurement": "Activity", "setting": "Mus musculus [19]", "result": "Non-toxic"}, {"measurement": "t1/2", "setting": "Plasma [20]", "result": "< 5", "unit": "min"}, {"measurement": "Activity", "setting": "Mus musculus [21]", "result": "inactive"}, {"measurement": "t1/2(app)", "setting": "Mus musculus [22]", "result": 3, "unit": "h"}]}
